Legend:
Assay type in all cases: functional
[1] = test system: A498; experiment: Anticancer activity against human A498 cells after 48 hrs by SRB assay; settings: A498, 48 h
Outline: (§1)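 NCI five-dose screen. Cells in RPMI 1640 with 5% FBS and 2 mM L-glutamine, seeded at 5000–40,000 cells/well according to doubling time, then pre-incubated 24 h at 37 °C in 5% CO2. Drugs dissolved in DMSO, five concentrations by 10-fold or 1/2-log dilution. Cells fixed with TCA, SRB-stained, A515 read. IC50 solved from [(Ti−Tz)/(C−Tz)]×100 = 50.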

[2] = test system: SN12C; experiment: Anticancer activity against human SN12C cells after 48 hrs by SRB assay
[3] = test system: HCC 2998; experiment: Anticancer activity against human HCC2998 cells after 48 hrs by SRB assay; settings: HCC 2998, 48 h; outline: as §1
[4] = test system: NCI-H226; experiment: Anticancer activity against human NCI-H226 cells after 48 hrs by SRB assay; settings: NCI-H226, 48 h
[5] = test system: OVCAR-3; experiment: Anticancer activity against human OVCAR3 cells after 48 hrs by SRB assay; settings: OVCAR-3, 48 h
[6] = test system: IGROV-1; experiment: Anticancer activity against human IGROV1 cells after 48 hrs by SRB assay; settings: IGROV-1, 48 h; outline: as §1
[7] = test system: UACC-257; experiment: Anticancer activity against human UACC257 cells after 48 hrs by SRB assay; settings: UACC-257, 48 h
Outline: (§2)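 NCI-60 five-dose mode: cells in RPMI 1640 with 5% FBS and 2 mM glutamine, plated at 5000–40,000 cells/well, and preincubated 24 h, with time-zero plates TCA-fixed. Drug given at five concentrations (10-fold or ½-log serial dilutions). Cold TCA fixation 60 min at 4 °C, SRB stain, Tris solubilization, A515. IC50 taken where [(Ti−Tz)/(C−Tz)]×100 = 50.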

[8] = test system: MCF7; experiment: Anticancer activity against human MCF7 cells after 48 hrs by SRB assay; settings: MCF7, 48 h; outline: as §1
[9] = test system: SNB-75; experiment: Anticancer activity against human SNB75 cells after 48 hrs by SRB assay; settings: SNB-75, 48 h
[10] = test system: MDA-MB-231; experiment: Anticancer activity against human MDA-MB-231 cells after 48 hrs by SRB assay; settings: MDA-MB-231, 48 h; outline: as §1
[11] = test system: A549; experiment: Anticancer activity against human A549 cells after 48 hrs by SRB assay; settings: A549, 48 h; outline: as §1
[12] = test system: SW-620; experiment: Anticancer activity against human SW620 cells after 48 hrs by SRB assay; settings: SW-620, 48 h; outline: as §2
[13] = test system: MOLT-4; experiment: Anticancer activity against human MOLT4 cells after 48 hrs by SRB assay; settings: MOLT-4, 48 h
[14] = test system: CCRF-CEM; experiment: Anticancer activity against human CCRF-CEM cells after 48 hrs by SRB assay; outline: as §1
[15] = Anticancer activity against human Hs 578T cells after 48 hrs by SRB assay; outline: as §1
[16] = test system: NCI-H460; experiment: Anticancer activity against human NCI-H460 cells after 48 hrs by SRB assay; settings: NCI-H460, 48 h
[17] = test system: M14; experiment: Anticancer activity against human M14 cells after 48 hrs by SRB assay; settings: M14, 48 h; outline: as §1
[18] = test system: SK-MEL-28; experiment: Anticancer activity against human SK-MEL-28 cells after 48 hrs by SRB assay; settings: SK-MEL-28, 48 h
[19] = test system: SNB-19; experiment: Anticancer activity against human SNB19 cells after 48 hrs by SRB assay; settings: SNB-19, 48 h
[20] = test system: TK-10; experiment: Anticancer activity against human TK10 cells after 48 hrs by SRB assay; settings: TK-10, 48 h; outline: as §2
[21] = test system: KM12; experiment: Anticancer activity against human KM12 cells after 48 hrs by SRB assay; settings: KM12, 48 h; outline: as §1
[22] = test system: SF-295; experiment: Anticancer activity against human SF295 cells after 48 hrs by SRB assay; settings: SF-295, 48 h
[23] = test system: ACHN; experiment: Anticancer activity against human ACHN cells after 48 hrs by SRB assay; outline: as §1
[24] = test system: DU-145; experiment: Anticancer activity against human DU145 cells after 48 hrs by SRB assay; settings: DU-145, 48 h; outline: as §1
[25] = test system: UACC-62; experiment: Anticancer activity against human UACC62 cells after 48 hrs by SRB assay; settings: UACC-62, 48 h; outline: as §2
[26] = test system: OVCAR-8; experiment: Anticancer activity against human OVCAR8 cells after 48 hrs by SRB assay; settings: OVCAR-8, 48 h
[27] = test system: HCT-15; experiment: Anticancer activity against human HCT15 cells after 48 hrs by SRB assay; settings: HCT-15, 48 h; outline: as §1
[28] = test system: UO-31; experiment: Anticancer activity against human UO31 cells after 48 hrs by SRB assay; settings: UO-31, 48 h; outline: as §2
[29] = test system: NCI-H322M; experiment: Anticancer activity against human NCI-H322M cells after 48 hrs by SRB assay
[30] = test system: PC-3; experiment: Anticancer activity against human PC3 cells after 48 hrs by SRB assay; settings: PC-3, 48 h
[31] = read-out: LC50 (the source's name)

O=C(NCCNc1nccc(-c2c(-c3cccc(O)c3)nc3sccn23)n1)c1ccccc1
GI50 [1]: 3.68 µM
TGI [1]: 19.3 µM
CC50 [1, 31]: 58 µM
GI50 [2]: 9.04 µM
TGI [2]: 38.4 µM
CC50 [2, 31]: > 100 µM
GI50 [3]: 13.8 µM
TGI [3]: 31.2 µM
CC50 [3, 31]: 70.3 µM
GI50 [4]: 7.95 µM
TGI [4]: 45.3 µM
GI50 [5]: 12.3 µM
TGI [5]: 64.8 µM
CC50 [5, 31]: > 100 µM
GI50 [6]: 3.61 µM
TGI [6]: 50.8 µM
CC50 [6, 31]: > 100 µM
GI50 [7]: 0.489 µM
TGI [7]: 18.5 µM
CC50 [7, 31]: > 100 µM
GI50 [8]: 3.24 µM
TGI [8]: 14.9 µM
CC50 [8, 31]: 46.5 µM
GI50 [9]: 3.27 µM
TGI [9]: 28.1 µM
CC50 [9, 31]: > 100 µM
GI50 [10]: 7.05 µM
TGI [10]: 31.5 µM
CC50 [10, 31]: > 100 µM
GI50 [11]: 9.21 µM
TGI [11]: 46.5 µM
GI50 [12]: 18 µM
TGI [12]: 79.4 µM
CC50 [12, 31]: > 100 µM
GI50 [13]: 13.5 µM
TGI [13]: 74.2 µM
CC50 [13, 31]: > 100 µM
GI50 [14]: 3.38 µM
TGI [14]: 34.1 µM
CC50 [14, 31]: > 100 µM
GI50 [15]: 4.86 µM
TGI [15]: 38.3 µM
CC50 [15, 31]: > 100 µM
GI50 [16]: 10.4 µM
TGI [16]: 27.5 µM
GI50 [17]: 0.434 µM
TGI [17]: 12.3 µM
CC50 [17, 31]: 37.3 µM
GI50 [18]: 0.336 µM
TGI [18]: 99.1 µM
CC50 [18, 31]: > 100 µM
GI50 [19]: 29.4 µM
TGI [19]: > 100 µM
CC50 [19, 31]: > 100 µM
GI50 [20]: 11.7 µM
TGI [20]: 37.1 µM
CC50 [20, 31]: > 100 µM
GI50 [21]: 12.1 µM
TGI [21]: 28.5 µM
CC50 [21, 31]: 67.1 µM
GI50 [22]: 12.9 µM
TGI [22]: 38 µM
CC50 [22, 31]: > 100 µM
GI50 [23]: 6.43 µM
TGI [23]: 34.9 µM
CC50 [23, 31]: > 100 µM
GI50 [24]: 19.7 µM
TGI [24]: 68.7 µM
CC50 [24, 31]: > 100 µM
GI50 [25]: 0.211 µM
TGI [25]: 1.37 µM
CC50 [25, 31]: 25.2 µM
GI50 [26]: 11.1 µM
TGI [26]: 78.8 µM
CC50 [26, 31]: > 100 µM
GI50 [27]: 18.8 µM
TGI [27]: 62.2 µM
CC50 [27, 31]: > 100 µM
GI50 [28]: 12.2 µM
TGI [28]: 88.7 µM
CC50 [28, 31]: > 100 µM
GI50 [29]: 26.3 µM
TGI [29]: > 100 µM
CC50 [29, 31]: > 100 µM
GI50 [30]: 11.9 µM
TGI [30]: 65.7 µM
CC50 [30, 31]: > 100 µM
